Reference: article PMC6970276 (OncoTargets and therapy, 2020)

Assays:
K1 xenografts [1] = experiment: SPECT/CT imaging of K1 xenografts; format: in vivo, nude mice; conditions: SPECT ROI, 24h after tail vein injection of 37 MBq; tumor-bearing mouse
Method in brief: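 Female nude mice bearing K1 xenografts (over 1 cm3) received 37 MBq of the 177Lu-labelled test compound in 100 μL by tail vein. Static SPECT/CT imaging at 4, 12, 24 and 48 h, prone: high-energy collimation, 113 and 208 keV peaks, 256 × 256 matrix, 10-min acquisitions. T/NT was calculated from regions of interest. CT fusion was done at the clearest time point.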

K1 xenografts [2] = experiment: Therapeutic evaluation in tumor-bearing nude mice; format: in vivo
Method in brief: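 K1 xenograft-bearing nude mice, randomised into three groups (n = 5). Each group received tail-vein injections (100 μL) every 4 days, three times: radiolabelled test compound (11.1 MBq/5 μg), unlabelled test compound (5 μg) or 0.9% saline. Followed for 45 days. Tumour volume = a × b²/2 (long, short diameters). Growth curves compared by repeated-measures analysis, survival by log-rank test.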

[3] = Stability test of purified probes in human serum; format: in vitro ADME; conditions: 48 h, purified probe, radio-TLC, saline/acetone 1:1, Figure 2
Method in brief: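 Purified 177Lu-labelled probes were held at room temperature and in human serum. Radiochemical purity was sampled at 1, 4, 12, 24 and 48 h by radio-TLC, developed in saline/acetone 1:1 (v/v) and read on a TLC imaging scanner.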

K1 cells = experiment: In vitro retention assay in K1 cells; format: cell-based; conditions: 6 hrs loading, medium replaced, 2, 4, 6 and 8 hrs, γ-counter
[4] = Biodistribution in tumor-bearing nude mice; format: in vivo; conditions: for tissue uptake at 4 h / tissue uptake at 12 h / tissue uptake at 24 h / tissue uptake at 48 h: female, nude, mouse, iv, 1.85 MBq, total radioactivity; for Tumor/Blood: ratio, n=3
Method in brief: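 Female nude mice bearing subcutaneous K1 tumours (5 × 10^6 cells, right forelimb), used once tumours exceeded 1 cm3. The 177Lu-labelled test compound (1.85 MBq in 100 μL) was injected into the tail vein, n = 3 per time point. Mice were killed at 4, 12, 24 and 48 h. Blood, tumour and organs (including brain, bone, heart) were weighed and gamma-counted. %ID/g = tissue counts/(injected counts × tissue mass) × 100%.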

Cc1cn(CC(=O)N(CCNC(=O)COCCOCCNC(=O)COCCOCCNC(=O)CN2CCN(CC(=O)O)CCN(CC(=O)O)CCN(CC(=O)O)CC2)CC(=O)NCCN(CC(=O)NCCN(CC(=O)NCCN(CC(=O)NCCN(CC(=O)NCCN(CC(=O)NCCN(CC(=O)NCCN(CC(=O)NCCN(CC(=O)NCCN(CC(N)=O)C(=O)Cn2cnc3c(N)ncnc32)C(=O)Cn2cnc3c(N)ncnc32)C(=O)Cn2cnc3c(=O)[nH]c(N)nc32)C(=O)Cn2cnc3c(N)ncnc32)C(=O)Cn2ccc(N)nc2=O)C(=O)Cn2cnc3c(=O)[nH]c(N)nc32)C(=O)Cn2cc(C)c(=O)[nH]c2=O)C(=O)Cn2cnc3c(=O)[nH]c(N)nc32)C(=O)Cn2cnc3c(N)ncnc32)c(=O)[nH]c1=O [^177Lu-asPNA, ^177Lu-DOTA-anti-CITED1-PNA, metal not drawn]
T/NT (target/non-target) value (K1 xenografts [1]): 5.11
tumor growth rate and volume vs asPNA and saline groups (K1 xenografts [2]; 18 days after injection, n = 5, volume a × b^2/2): about two-fold smaller
median survival time longer than those of the other two groups (K1 xenografts [2]; vs asPNA and saline groups, n = 5): at least 13 days
Radiochemical purity (%) [3]: above 91%
cellular retention (K1 cells): remains in these cells for an extended period of time
tissue uptake at 4 h ([4]; bone): 2.58 ± 0.63 %ID/g
tissue uptake at 12 h ([4]; bone): 1.51 ± 0.55 %ID/g
tissue uptake at 24 h ([4]; bone): 1.03 ± 0.68 %ID/g
tissue uptake at 48 h ([4]; bone): 0.52 ± 0.23 %ID/g
tissue uptake at 4 h ([4]; brain): 1.53 ± 0.68 %ID/g
tissue uptake at 12 h ([4]; brain): 0.42 ± 0.36 %ID/g
tissue uptake at 24 h ([4]; brain): 0.39 ± 0.77 %ID/g
tissue uptake at 48 h ([4]; brain): 0.33 ± 0.59 %ID/g
tissue uptake at 4 h ([4]; heart): 3.67 ± 0.82 %ID/g
tissue uptake at 12 h ([4]; heart): 3.33 ± 0.25 %ID/g
tissue uptake at 24 h ([4]; heart): 1.53 ± 0.36 %ID/g
tissue uptake at 48 h ([4]; heart): 0.54 ± 0.39 %ID/g
tissue uptake at 4 h ([4]; intestines): 4.92 ± 0.45 %ID/g
tissue uptake at 12 h ([4]; intestines): 3.17 ± 1.5 %ID/g
tissue uptake at 24 h ([4]; intestines): 3.03 ± 0.87 %ID/g
tissue uptake at 48 h ([4]; intestines): 0.85 ± 0.27 %ID/g
tissue uptake at 4 h ([4]; kidney): 13.8 ± 1.46 %ID/g
tissue uptake at 12 h ([4]; kidney): 5.96 ± 1.32 %ID/g
tissue uptake at 24 h ([4]; kidney): 2.06 ± 0.49 %ID/g
tissue uptake at 48 h ([4]; kidney): 0.87 ± 0.41 %ID/g
tissue uptake at 4 h ([4]; liver): 13.2 ± 1.26 %ID/g
tissue uptake at 12 h ([4]; liver): 2.42 ± 0.13 %ID/g
tissue uptake at 24 h ([4]; liver): 1.81 ± 0.41 %ID/g
tissue uptake at 48 h ([4]; liver): 1.53 ± 0.23 %ID/g
tissue uptake at 4 h ([4]; lung): 4.21 ± 0.27 %ID/g
tissue uptake at 12 h ([4]; lung): 1.86 ± 0.87 %ID/g
tissue uptake at 24 h ([4]; lung): 1.66 ± 0.52 %ID/g
tissue uptake at 48 h ([4]; lung): 1.07 ± 0.41 %ID/g
tissue uptake at 4 h ([4]; muscle): 2.13 ± 0.37 %ID/g
tissue uptake at 12 h ([4]; muscle): 1.21 ± 0.69 %ID/g
tissue uptake at 24 h ([4]; muscle): 0.99 ± 0.21 %ID/g
tissue uptake at 48 h ([4]; muscle): 0.75 ± 0.18 %ID/g
tissue uptake at 4 h ([4]; spleen): 11 ± 1.07 %ID/g
tissue uptake at 12 h ([4]; spleen): 4.62 ± 0.58 %ID/g
tissue uptake at 24 h ([4]; spleen): 2.07 ± 0.62 %ID/g
tissue uptake at 48 h ([4]; spleen): 1.14 ± 0.14 %ID/g
tissue uptake at 4 h ([4]; stomach): 4.92 ± 0.26 %ID/g
tissue uptake at 12 h ([4]; stomach): 2.34 ± 0.42 %ID/g
tissue uptake at 24 h ([4]; stomach): 2.05 ± 1.03 %ID/g
tissue uptake at 48 h ([4]; stomach): 0.58 ± 0.27 %ID/g
tissue uptake at 4 h ([4]; tumor): 5.78 ± 0.87 %ID/g
tissue uptake at 12 h ([4]; tumor): 5.47 ± 1.03 %ID/g
tissue uptake at 24 h ([4]; tumor): 4.93 ± 0.47 %ID/g
tissue uptake at 48 h ([4]; tumor): 3.05 ± 0.66 %ID/g
tissue uptake at 4 h ([4]; whole blood): 9.45 ± 1.1 %ID/g
tissue uptake at 12 h ([4]; whole blood): 5.76 ± 0.46 %ID/g
tissue uptake at 24 h ([4]; whole blood): 1.98 ± 0.41 %ID/g
tissue uptake at 48 h ([4]; whole blood): 1.77 ± 0.99 %ID/g
Tumor/Blood ([4]; 4h after tail vein injection of 1.85 MBq, tumor-bearing nude mice): 0.61±1.24
Tumor/Blood ([4]; 12h after tail vein injection of 1.85 MBq, tumor-bearing nude mice): 0.95±0.97
blood-brain barrier passage (brain tissue uptake) ([4]; tumor-bearing nude mice, from radioactive marker uptake in brain tissue): could not cross the blood-brain barrier
